Reference: ChEMBL document CHEMBL4196151, “Anti-inflammatory Potential of Flavonoids from the Aerial Parts of Corispermum marschallii” (J Nat Prod, 2018)
Each block holds one compound with its values, some of them ahead of it.

Tests used:
Neutrophil [1] = experiment: Cytotoxicity against LPS-stimulated human neutrophils assessed as reduction in cell viability up to 50 uM incubated for 1 hr followed by LPS stimulation by propidium iodide staining based method
Outline: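 Viability measured by propidium iodide staining in neutrophils (1 × 10^6/mL) cultured in RPMI 1640. Compounds at final 10, 20, 50 μM were added 1 h before LPS (100 ng/mL). Read-out by cytometry, with 0.1% Triton X-100 as positive control.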

Neutrophil [2] = experiment: Antiinflammatory activity against LPS-stimulated human neutrophils assessed as reduction in TNFalpha production incubated for 1 hr followed by LPS stimulation measured after 18 to 24 hrs by ELISA; type: functional, cell-based
Outline: (§1)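 Human neutrophils isolated from buffy coat, 1.0 × 10^6/mL in RPMI 1640 with 10% FBS, 10 mM HEPES, 2 mM L-glutamine. Compounds added from 10 mM DMSO stocks at final 10, 20, 50 μM, 1 h before LPS (100 ng/mL). Culture at 37 °C, 5% CO2. Supernatants taken after 18 h by centrifugation and cytokine measured by ELISA. Quercetin positive control; mean ± SEM, ANOVA with Tukey.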

Neutrophil [3] = experiment: Antiinflammatory activity against f-MLP-stimulated human neutrophils assessed as reduction in ROS production incubated for 40 mins measured at intervals of 2 mins by luminol-dependent chemiluminescence assay; type: functional, cell-based
Outline: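 Freshly isolated human neutrophils suspended in HBSS at 2.0 × 10^5/mL and incubated with compounds at final 5, 10, 20 μM, diluted from DMSO stocks. ROS release triggered by f-MLP and read by luminol-dependent chemiluminescence. Quercetin served as positive control. Data as mean ± SEM, ANOVA with Tukey post hoc test.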

Neutrophil [4] = experiment: Antiinflammatory activity against LPS-stimulated human neutrophils assessed as reduction in IL-8 production incubated for 1 hr followed by LPS stimulation measured after 18 to 24 hrs by ELISA; type: functional, cell-based; outline: as §1

SMILES: COc1cc(/C=C/C(=O)OC[C@H]2O[C@@H](Oc3cc4oc(-c5ccc(O)c(O)c5)c(O[C@@H]5O[C@H](CO)[C@H](O)[C@H](O)[C@H]5O)c(=O)c4c(O)c3OC)[C@H](O)[C@@H](O)[C@@H]2O)ccc1O
- Activity (Neutrophil [1]): Non-Toxic
- IC50 (Neutrophil [2]): 23.2 µM
- IC50 (Neutrophil [3]): 36.6 µM
- IC50 (Neutrophil [4]): 46.7 µM

SMILES: COc1c(O)cc2oc(-c3ccc(O)c(O)c3)c(O[C@@H]3O[C@H](CO)[C@H](O)[C@H](O)[C@H]3O[C@@H]3OC[C@](O)(CO)[C@H]3O)c(=O)c2c1O
- Activity (Neutrophil [1]): Non-Toxic
- IC50 (Neutrophil [2]): 12.8 µM
- IC50 (Neutrophil [3]): 7.1 µM
- IC50 (Neutrophil [4]): 7.2 µM

SMILES: COc1cc(-c2oc3cc(O[C@@H]4O[C@H](CO)[C@@H](O)[C@H](O)[C@H]4O)c(OC)c(O)c3c(=O)c2O[C@@H]2O[C@H](CO)[C@H](O)[C@H](O)[C@H]2O)ccc1O
- Activity (Neutrophil [1]): Non-Toxic
- IC50 (Neutrophil [2]): 16.3 µM
- IC50 (Neutrophil [3]): 31.5 µM
- IC50 (Neutrophil [4]): 25.7 µM

SMILES: COc1c(O[C@@H]2O[C@H](CO)[C@@H](O)[C@H](O)[C@H]2O)cc2oc(-c3ccc(O)c(O)c3)c(O[C@@H]3O[C@H](CO)[C@H](O)[C@H](O)[C@H]3O)c(=O)c2c1O
- Activity (Neutrophil [1]): Non-Toxic
- IC50 (Neutrophil [3]): 26.9 µM
- IC50 (Neutrophil [4]): 66 µM

SMILES: COc1c(O)cc2oc(-c3ccc(O)cc3)c(O[C@@H]3O[C@H](CO)[C@H](O)[C@H](O)[C@H]3O)c(=O)c2c1O
- IC50 (Neutrophil [2]): 11.7 µM
- IC50 (Neutrophil [3]): 15.4 µM
- IC50 (Neutrophil [4]): 18.1 µM

SMILES: O=c1c(O)c(-c2ccc(O)c(O)c2)oc2cc(O)cc(O)c12 [QUERCETIN]
- IC50 (Neutrophil [2]): 20.4 µM
- IC50 (Neutrophil [3]): 4.4 µM
- IC50 (Neutrophil [4]): 33 µM

SMILES: COc1cc(/C=C/C(=O)OC[C@H]2O[C@@H](Oc3cc4oc(-c5ccc(O)c(OC)c5)c(O[C@@H]5O[C@H](CO)[C@H](O)[C@H](O)[C@H]5O)c(=O)c4c(O)c3OC)[C@H](O)[C@@H](O)[C@@H]2O)ccc1O
- Activity (Neutrophil [1]): Non-Toxic
- IC50 (Neutrophil [2]): 20.7 µM
- IC50 (Neutrophil [3]): 6 µM

SMILES: COc1cc(-c2oc3cc(O)c(OC)c(O)c3c(=O)c2O[C@@H]2O[C@H](CO)[C@H](O)[C@H](O)[C@H]2O)ccc1O
- Activity (Neutrophil [1]): Non-Toxic
- IC50 (Neutrophil [2]): 16.3 µM
- IC50 (Neutrophil [3]): 38.5 µM
- IC50 (Neutrophil [4]): 51.9 µM

More lines, main results first:

- IC50 (Neutrophil [3]): 5.7 µM
- IC50 (Neutrophil [4]): 25.5 µM
SMILES: COc1c(O)cc2oc(-c3ccc(O)c(O)c3)c(O[C@@H]3O[C@H](CO[C@@H]4OC[C@H](O)[C@H](O)[C@H]4O)[C@H](O)[C@H](O)[C@H]3O)c(=O)c2c1O
- Activity (Neutrophil [1]): Non-Toxic

- IC50 (Neutrophil [2]): 9.7 µM
- IC50 (Neutrophil [3]): 5.4 µM
- IC50 (Neutrophil [4]): 24.5 µM
SMILES: COc1c(O)cc2oc(-c3ccc(O)c(O)c3)c(O[C@@H]3O[C@H](CO)[C@H](O)[C@H](O)[C@H]3O[C@@H]3OC[C@](O)(CO[C@@H]4OC[C@H](O)[C@H](O)[C@H]4O)[C@H]3O)c(=O)c2c1O
- Activity (Neutrophil [1]): Non-Toxic

- IC50 (Neutrophil [2]): 7.7 µM
- IC50 (Neutrophil [3]): 3.4 µM
- IC50 (Neutrophil [4]): 8 µM
SMILES: COc1c(O)cc2oc(-c3ccc(O)c(O)c3)c(O[C@@H]3O[C@H](CO)[C@H](O)[C@H](O)[C@H]3O)c(=O)c2c1O

- IC50 (Neutrophil [2]): 9.3 µM
- IC50 (Neutrophil [3]): 5.7 µM
- IC50 (Neutrophil [4]): 28.9 µM
SMILES: COc1c(O)cc2oc(-c3ccc(O)c(O)c3)c(O[C@@H]3O[C@H](CO[C@@H]4O[C@H](CO)[C@@H](O)[C@H](O)[C@H]4O)[C@H](O)[C@H](O)[C@H]3O)c(=O)c2c1O
- Activity (Neutrophil [1]): Non-Toxic
